One may read the pIC50 as the IC50 on a negative log10 scale, so that one unit is a factor of ten.

27 molecules from ChEMBL document CHEMBL1138179, “Discovery of a novel nonphosphorylated pentapeptide motif displaying high affinity for Grb2-SH2 domain by the utilization of 3'-substituted tyrosine derivatives” (J Med Chem, 2006) can be followed below.

pIC50: −log10 of the molar value. Numbered stars: 1 amine (or outer) side, 2 acyl side, 3 side chain; on linkers, the order of the positions; unused ones are H or OH. Bridge positions count the residues as written; N and C are the ends. Square brackets hold non-standard residues; d marks the D form. Peptide text beside a SMILES is read from it. Tyr(3-NO2) = N[C@@H](Cc1ccc(O)c([N+](=O)[O-])c1)C(=O)O; X1 = O=C(O)c1cc(C[C@H](N[*:1])C(=O)[*:2])ccc1O; Tyr(3-OMe) = COc1cc(C[C@H](N)C(=O)O)ccc1O; Tyr(3-NH2) = Nc1cc(C[C@H](N)C(=O)O)ccc1O; Dopa = N[C@@H](Cc1ccc(O)c(O)c1)C(=O)O; Gla = N[C@@H](CC(C(=O)O)C(=O)O)C(=O)O; Aad = N[C@@H](CCCC(=O)O)C(=O)O; Ac6c = NC1(C(=O)O)CCCCC1; Ava = NCCCCC(=O)O; βAla = NCCC(=O)O

The first assay has as its system MDA-MB-453. The assay can be described thus: cells. As to conditions: Homo sapiens.
The molecule `CC(C)C[C@@H]1NC(=O)[C@H](CC(C(=O)O)C(=O)O)NC(=O)C[S+]([O-])C[C@@H](C(N)=O)NC(=O)CCCCNC(=O)[C@H](CC(N)=O)NC(=O)C2(CCCCC2)NC(=O)[C@H](Cc2ccc(O)c(N)c2)NC1=O` (stereo partly drawn) had a negative-log IC50 (pIC50) of 7.72.

The target of another assay is Growth factor receptor-bound protein 2 (Homo sapiens, UniProt P62993). The assay can be described thus: Inhibition of recombinant GRB2-SH2 domain.
Chain of Growth factor receptor-bound protein 2 (P62993 whole entry, the tested form may be a part): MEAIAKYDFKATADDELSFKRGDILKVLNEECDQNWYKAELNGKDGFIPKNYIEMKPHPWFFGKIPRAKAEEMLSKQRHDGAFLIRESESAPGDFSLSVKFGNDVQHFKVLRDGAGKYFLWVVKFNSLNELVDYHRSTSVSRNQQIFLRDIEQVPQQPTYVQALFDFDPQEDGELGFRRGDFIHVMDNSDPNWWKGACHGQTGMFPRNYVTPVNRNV
Conditions: not given
The procedure, abridged: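 Competitive SPR (BIAcore 3000): inhibitor premixed with recombinant Grb2-SH2 protein; binding at equilibrium measured to immobilized biotinylated SHC pTyr317 phosphopeptide (biotinyl-DDPS-pY-VNVQ). IC50 = concentration giving half-maximal competition; mean of at least two independent experiments.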
Consider `CC(C)C[C@@H]1NC(=O)[C@H](CCCC(=O)O)NC(=O)C[S+]([O-])C[C@H](C(N)=O)NC(=O)CCCCNC(=O)[C@H](CC(N)=O)NC(=O)C2(CCCCC2)NC(=O)[C@H](Cc2ccc(O)c(N)c2)NC1=O` (stereo partly drawn), for which the pIC50 was 4.85. Still for that read-out and setting: the same measure for `COc1cc(C[C@@H]2NC(=O)[C@H](CC(C)C)NC(=O)[C@H](CCCC(=O)O)NC(=O)C[S+]([O-])C[C@H](C(N)=O)NC(=O)CCCCNC(=O)[C@H](CC(N)=O)NC(=O)C3(CCCCC3)NC2=O)ccc1O` (stereo partly drawn): below 3.00; for `CC(C)C[C@@H]1NC(=O)[C@H](CC(C(=O)O)C(=O)O)NC(=O)C[S+]([O-])C[C@H](C(N)=O)NC(=O)CCNC(=O)[C@H](CC(N)=O)NC(=O)C2(CCCCC2)NC(=O)[C@H](Cc2ccc(O)c(N)c2)NC1=O` (stereo partly drawn): 4.95. On to `CC(C)C[C@@H]1NC(=O)[C@H](CCCC(=O)O)NC(=O)CSC[C@@H](C(N)=O)NC(=O)CCCCNC(=O)[C@H](CC(N)=O)NC(=O)C2(CCCCC2)NC(=O)[C@H](Cc2ccc(O)c(O)c2)NC1=O` ({CH2CO}-[Aad]L[Dopa][Ac6c]N[Ava]C-NH2; thioether N-7), for which the negative-log IC50 (pIC50) is 3.87. As for `CC(C)C[C@@H]1NC(=O)[C@H](CCCC(=O)O)NC(=O)C[S+]([O-])C[C@@H](C(N)=O)NC(=O)CCCCNC(=O)[C@H](CC(N)=O)NC(=O)C2(CCCCC2)NC(=O)[C@H](Cc2ccc(O)c(C(=O)O)c2)NC1=O` (stereo partly drawn), the pIC50 is 4.80. Still for that read-out and setting: in the case of `CC(C)C[C@@H]1NC(=O)[C@H](CCCC(=O)O)NC(=O)CSC[C@@H](C(N)=O)NC(=O)CCCCNC(=O)[C@H](CC(N)=O)NC(=O)C2(CCCCC2)NC(=O)[C@H](Cc2ccc(O)cc2)NC1=O` ({CH2CO}-[Aad]LY[Ac6c]N[Ava]C-NH2; thioether N-7) it was 4.03.

For the molecule `CC(C)C[C@@H]1NC(=O)[C@H](CC(C(=O)O)C(=O)O)NC(=O)C[S+]([O-])C[C@@H](C(N)=O)NC(=O)CCCCNC(=O)[C@H](CC(N)=O)NC(=O)C2(CCCCC2)NC(=O)[C@H](Cc2ccc(O)c(N)c2)NC1=O` (stereo partly drawn), the pIC50 was 7.24.

Consider `CC(C)C[C@@H]1NC(=O)[C@H](CC(C(=O)O)C(=O)O)NC(=O)C[S+]([O-])C[C@@H](C(N)=O)NC(=O)[C@H](CC(N)=O)NC(=O)C2(CCCCC2)NC(=O)[C@H](Cc2ccc(O)c(N)c2)NC1=O` (stereo partly drawn), for which the pIC50 is 5.01. The same measure, in the same setting: in the case of `CC(C)C[C@@H]1NC(=O)[C@H](CC(C(=O)O)C(=O)O)NC(=O)CSC[C@@H](C(N)=O)NC(=O)[C@H](CC(N)=O)NC(=O)C2(CCCCC2)NC(=O)[C@H](Cc2ccc(O)c(N)c2)NC1=O` ({CH2CO}-[Gla]L[Tyr(3-NH2)][Ac6c]NC-NH2; thioether N-6) it was 4.65; in that of `CC(C)C[C@@H]1NC(=O)[C@H](CCCC(=O)O)NC(=O)C[S+]([O-])C[C@@H](C(N)=O)NC(=O)CCCCNC(=O)[C@H](CC(N)=O)NC(=O)C2(CCCCC2)NC(=O)[C@H](Cc2ccc(O)c(O)c2)NC1=O` (stereo partly drawn), 4.06. Same read-out and setting: in the case of `CC(C)C[C@@H]1NC(=O)[C@H](CCCC(=O)O)NC(=O)C[S+]([O-])C[C@@H](C(N)=O)NC(=O)CCCCNC(=O)[C@H](CC(N)=O)NC(=O)C2(CCCCC2)NC(=O)[C@H](Cc2ccc(O)c([N+](=O)[O-])c2)NC1=O` (stereo partly drawn) it was 4.60; in that of `CC(C)C[C@@H]1NC(=O)[C@H](CC(C(=O)O)C(=O)O)NC(=O)C[S+]([O-])C[C@H](C(N)=O)NC(=O)[C@H](CC(N)=O)NC(=O)C2(CCCCC2)NC(=O)[C@H](Cc2ccc(O)c(N)c2)NC1=O` (stereo partly drawn), 3.70. With `CC(C)C[C@@H]1NC(=O)[C@H](CCCC(=O)O)NC(=O)C[S+]([O-])C[C@H](C(N)=O)NC(=O)CCCCNC(=O)[C@H](CC(N)=O)NC(=O)C2(CCCCC2)NC(=O)[C@H](Cc2ccc(O)cc2)NC1=O` (stereo partly drawn), the pIC50 was 3.00. Turning to `CC(C)C[C@@H]1NC(=O)[C@H](CCCC(=O)O)NC(=O)CSC[C@@H](C(N)=O)NC(=O)CCCCNC(=O)[C@H](CC(N)=O)NC(=O)C2(CCCCC2)NC(=O)[C@H](Cc2ccc(O)c(N)c2)NC1=O` ({CH2CO}-[Aad]L[Tyr(3-NH2)][Ac6c]N[Ava]C-NH2; thioether N-7), the negative logarithm of the IC50 (pIC50) is 5.05. On the same count and under the same terms, in the case of `CC(C)C[C@@H]1NC(=O)[C@H](CCCC(=O)O)NC(=O)C[S+]([O-])C[C@H](C(N)=O)NC(=O)CCCCNC(=O)[C@H](CC(N)=O)NC(=O)C2(CCCCC2)NC(=O)[C@H](Cc2ccc(O)c(C(=O)O)c2)NC1=O` (stereo partly drawn) it was 3.67; in that of `CC(C)C[C@@H]1NC(=O)[C@H](CC(C(=O)O)C(=O)O)NC(=O)CSC[C@@H](C(N)=O)NC(=O)CCNC(=O)[C@H](CC(N)=O)NC(=O)C2(CCCCC2)NC(=O)[C@H](Cc2ccc(O)c(N)c2)NC1=O` ({CH2CO}-[Gla]L[Tyr(3-NH2)][Ac6c]N[βAla]C-NH2; thioether N-7), 5.99; in that of `CC(C)C[C@@H]1NC(=O)[C@H](CC(C(=O)O)C(=O)O)NC(=O)C[S+]([O-])C[C@H](C(N)=O)NC(=O)CCCCNC(=O)[C@H](CC(N)=O)NC(=O)C2(CCCCC2)NC(=O)[C@H](Cc2ccc(O)c(N)c2)NC1=O` (stereo partly drawn), 5.81. The same measure, in the same setting: the same measure for `CC(C)C[C@@H]1NC(=O)[C@H](CCCC(=O)O)NC(=O)C[S+]([O-])C[C@H](C(N)=O)NC(=O)CCCCNC(=O)[C@H](CC(N)=O)NC(=O)C2(CCCCC2)NC(=O)[C@H](Cc2ccc(O)c(O)c2)NC1=O` (stereo partly drawn): 3.26; for `COc1cc(C[C@@H]2NC(=O)[C@H](CC(C)C)NC(=O)[C@H](CCCC(=O)O)NC(=O)CSC[C@@H](C(N)=O)NC(=O)CCCCNC(=O)[C@H](CC(N)=O)NC(=O)C3(CCCCC3)NC2=O)ccc1O` ({CH2CO}-[Aad]L[Tyr(3-OMe)][Ac6c]N[Ava]C-NH2; thioether N-7): 3.61; for `CC(C)C[C@@H]1NC(=O)[C@H](CCCC(=O)O)NC(=O)C[S+]([O-])C[C@H](C(N)=O)NC(=O)CCCCNC(=O)[C@H](CC(N)=O)NC(=O)C2(CCCCC2)NC(=O)[C@H](Cc2ccc(O)c([N+](=O)[O-])c2)NC1=O` (stereo partly drawn): 3.58. As for `CC(C)C[C@@H]1NC(=O)[C@H](CCCC(=O)O)NC(=O)C[S+]([O-])C[C@@H](C(N)=O)NC(=O)CCCCNC(=O)[C@H](CC(N)=O)NC(=O)C2(CCCCC2)NC(=O)[C@H](Cc2ccc(O)cc2)NC1=O` (stereo partly drawn), the negative logarithm of the IC50 (pIC50) is 4.11. Still for that read-out and setting: the same measure for `CC(C)C[C@@H]1NC(=O)[C@H](CCCC(=O)O)NC(=O)CSC[C@@H](C(N)=O)NC(=O)CCCCNC(=O)[C@H](CC(N)=O)NC(=O)C2(CCCCC2)NC(=O)[C@H](Cc2ccc(O)c(C(=O)O)c2)NC1=O` ({CH2CO}-[Aad]L[X1][Ac6c]N[Ava]C-NH2; thioether N-7): 4.06; for `CC(C)C[C@@H]1NC(=O)[C@H](CCCC(=O)O)NC(=O)C[S+]([O-])C[C@@H](C(N)=O)NC(=O)CCCCNC(=O)[C@H](CC(N)=O)NC(=O)C2(CCCCC2)NC(=O)[C@H](Cc2ccc(O)c(N)c2)NC1=O` (stereo partly drawn): 5.41; for `CC(C)C[C@@H]1NC(=O)[C@H](CC(C(=O)O)C(=O)O)NC(=O)CSC[C@@H](C(N)=O)NC(=O)CCCCNC(=O)[C@H](CC(N)=O)NC(=O)C2(CCCCC2)NC(=O)[C@H](Cc2ccc(O)c(N)c2)NC1=O` ({CH2CO}-[Gla]L[Tyr(3-NH2)][Ac6c]N[Ava]C-NH2; thioether N-7): 6.72. On the same count and under the same terms, the same measure for `CC(C)C[C@@H]1NC(=O)[C@H](CCCC(=O)O)NC(=O)CSC[C@@H](C(N)=O)NC(=O)CCCCNC(=O)[C@H](CC(N)=O)NC(=O)C2(CCCCC2)NC(=O)[C@H](Cc2ccc(O)c([N+](=O)[O-])c2)NC1=O` ({CH2CO}-[Aad]L[Tyr(3-NO2)][Ac6c]N[Ava]C-NH2; thioether N-7): 3.74; for `COc1cc(C[C@@H]2NC(=O)[C@H](CC(C)C)NC(=O)[C@H](CCCC(=O)O)NC(=O)C[S+]([O-])C[C@@H](C(N)=O)NC(=O)CCCCNC(=O)[C@H](CC(N)=O)NC(=O)C3(CCCCC3)NC2=O)ccc1O` (stereo partly drawn): 4.01; for `CC(C)C[C@@H]1NC(=O)[C@H](CC(C(=O)O)C(=O)O)NC(=O)C[S+]([O-])C[C@@H](C(N)=O)NC(=O)CCNC(=O)[C@H](CC(N)=O)NC(=O)C2(CCCCC2)NC(=O)[C@H](Cc2ccc(O)c(N)c2)NC1=O` (stereo partly drawn): 6.44.
